From ChEMBL document CHEMBL1140069, “In vitro antifungal activity of polyfunctionalized 2-(hetero)arylquinolines prepared through imino Diels-Alder reactions” (2008)
Converted amounts (≈) assume the structure as drawn.

Experiments:
Type in all cases: functional
[1] = tested on: Cryptococcus neoformans; assay: Antimicrobial activity against Cryptococcus neoformans IM 031631 isolate at 100 ug/ml after 48 hrs
Method in brief: (§1)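 Percent growth inhibition in 96-well microplates. Compound stocks in DMSO (≤2%) were diluted in RPMI-1640 to final 100–6.25 µg/mL, and 100 µL inoculum was added (final 200 µL). Controls were a growth well (inoculum with matching DMSO, no compound) and a sterility well (no inoculum). Inhibition was calculated against growth and sterility wells.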

[2] = tested on: Cryptococcus neoformans; assay: Antimicrobial activity against Cryptococcus neoformans IM 972724 isolate at 6.25 ug/ml after 48 hrs
Method in brief: (§2)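 Clinical Cryptococcus isolates kept on Sabouraud-dextrose agar slopes; inoculum 1–5 × 10³ CFU/mL. Quinoline DMSO stocks were diluted in RPMI-1640 to final 100–6.25 µg/mL, with DMSO ≤2%. An equal volume of inoculum was added (200 µL per well). Run in triplicate.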

[3] = tested on: Cryptococcus neoformans; assay: Antimicrobial activity against Cryptococcus neoformans IM 972751 isolate at 100 ug/ml after 48 hrs; method in brief: as §2
[4] = tested on: Candida albicans; assay: Antimicrobial activity against Candida albicans ATCC 10231 at 100 ug/ml after 24 hrs; details: ATCC 10231, 24 h
Method in brief: (§3)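 Growth-inhibition microplate test. Strains are grown on Sabouraud-chloramphenicol agar for 48 h at 30 °C, and inoculum is added to RPMI-1640 containing compound at a final 100–6.25, with DMSO ≤2%. Each strain has a growth control (same DMSO, no compound) and a sterility control.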

[5] = tested on: Aspergillus niger; assay: Antifungal activity against Aspergillus niger ATCC 9029 after 48 hrs by broth microdilution technique; details: ATCC 9029, 48 h
Method in brief: (§4)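 CLSI broth microdilution: M-27 A2 for yeasts and M-38 A for filamentous fungi. Medium is RPMI-1640 buffered to pH 7.0 with MOPS. Compound is diluted twofold from 250 to 0.98, final DMSO ≤2%. Inoculum is 1–5 × 10³ CFU/mL. Plates are incubated at 35 °C in a moist, dark chamber and read visually at 48 h. MIC100 is the lowest concentration giving total growth inhibition versus drug-free control.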

[6] = tested on: Cryptococcus neoformans; assay: Antimicrobial activity against Cryptococcus neoformans IM 031706 isolate at 12.5 ug/ml after 48 hrs; method in brief: as §1
[7] = tested on: Cryptococcus neoformans; assay: Antimicrobial activity against Cryptococcus neoformans IM 983036 isolate at 100 ug/ml after 48 hrs; method in brief: as §2
[8] = tested on: Candida albicans; assay: Antifungal activity against Candida albicans ATCC 10231 after 48 hrs by broth microdilution technique; details: ATCC 10231, 48 h; method in brief: as §4
[9] = tested on: Cryptococcus neoformans; assay: Antimicrobial activity against Cryptococcus neoformans IM 042074 isolate at 100 ug/ml after 48 hrs; method in brief: as §1
[10] = tested on: Cryptococcus neoformans; assay: Antimicrobial activity against Cryptococcus neoformans IM 052470 isolate at 12.5 ug/ml after 48 hrs; method in brief: as §1
[11] = tested on: Cryptococcus neoformans; assay: Antimicrobial activity against Cryptococcus neoformans ATCC 32264 at 12.5 ug/ml after 48 hrs; details: ATCC 32264, 48 h; method in brief: as §1
[12] = tested on: Cryptococcus neoformans; assay: Antimicrobial activity against Cryptococcus neoformans IM 961951 isolate at 50 ug/ml after 48 hrs; method in brief: as §2
[13] = tested on: Cryptococcus neoformans; assay: Antimicrobial activity against Cryptococcus neoformans IM 983040 isolate at 100 ug/ml after 48 hrs; method in brief: as §2
[14] = tested on: Candida albicans; assay: Antimicrobial activity against Candida albicans ATCC 10231 at 6.25 ug/ml after 24 hrs; details: ATCC 10231, 24 h; method in brief: as §3
[15] = tested on: Cryptococcus neoformans; assay: Antimicrobial activity against Cryptococcus neoformans IM 031631 isolate at 6.25 ug/ml after 48 hrs; method in brief: as §1
[16] = tested on: Candida albicans; assay: Antimicrobial activity against Candida albicans ATCC 10231 at 12.5 ug/ml after 24 hrs; details: ATCC 10231, 24 h; method in brief: as §3
[17] = tested on: Nannizzia gypsea; assay: Antifungal activity against Microsporum gypseum C115 after 48 hrs by broth microdilution technique; method in brief: as §4
[18] = tested on: Cryptococcus neoformans; assay: Antimicrobial activity against Cryptococcus neoformans IM 031706 isolate at 25 ug/ml after 48 hrs; method in brief: as §1
[19] = tested on: Cryptococcus neoformans; assay: Antifungal activity against Cryptococcus neoformans ATCC 32264 after 48 hrs by broth microdilution technique; details: ATCC 32264, 48 h; method in brief: as §4
[20] = tested on: Cryptococcus neoformans; assay: Antimicrobial activity against Cryptococcus neoformans IM 00319 isolate at 25 ug/ml after 48 hrs; method in brief: as §1
[21] = tested on: Cryptococcus neoformans; assay: Antimicrobial activity against Cryptococcus neoformans IM 00319 isolate at 12.5 ug/ml after 48 hrs; method in brief: as §1
[22] = tested on: Cryptococcus neoformans; assay: Antimicrobial activity against Cryptococcus neoformans IM 972724 isolate at 12.5 ug/ml after 48 hrs; method in brief: as §2
[23] = tested on: Cryptococcus neoformans; assay: Antimicrobial activity against Cryptococcus neoformans IM 983036 isolate at 12.5 ug/ml after 48 hrs; method in brief: as §2
[24] = tested on: Cryptococcus neoformans; assay: Antimicrobial activity against Cryptococcus neoformans IM 972751 isolate at 6.25 ug/ml after 48 hrs; method in brief: as §2
[25] = tested on: Cryptococcus neoformans; assay: Antimicrobial activity against Cryptococcus neoformans IM 983040 isolate at 12.5 ug/ml after 48 hrs; method in brief: as §2
[26] = tested on: Cryptococcus neoformans; assay: Antimicrobial activity against Cryptococcus neoformans IM 042074 isolate at 50 ug/ml after 48 hrs; method in brief: as §1
[27] = tested on: Cryptococcus neoformans; assay: Antimicrobial activity against Cryptococcus neoformans IM 042074 isolate at 6.25 ug/ml after 48 hrs; method in brief: as §1
[28] = tested on: Cryptococcus neoformans; assay: Antimicrobial activity against Cryptococcus neoformans IM 983036 isolate at 50 ug/ml after 48 hrs; method in brief: as §2
[29] = tested on: Saccharomyces cerevisiae; assay: Antifungal activity against Saccharomyces cerevisiae ATCC 9763 after 48 hrs by broth microdilution technique; details: ATCC 9763, 48 h; method in brief: as §4
[30] = tested on: Cryptococcus neoformans; assay: Antimicrobial activity against Cryptococcus neoformans IM 00319 isolate at 50 ug/ml after 48 hrs; method in brief: as §1
[31] = tested on: Cryptococcus neoformans; assay: Antimicrobial activity against Cryptococcus neoformans IM 972724 isolate at 25 ug/ml after 48 hrs; method in brief: as §2
[32] = tested on: Cryptococcus neoformans; assay: Antimicrobial activity against Cryptococcus neoformans IM 972751 isolate at 25 ug/ml after 48 hrs; method in brief: as §2
[33] = tested on: Cryptococcus neoformans; assay: Antimicrobial activity against Cryptococcus neoformans IM 031631 isolate at 12.5 ug/ml after 48 hrs; method in brief: as §1
[34] = tested on: Cryptococcus neoformans; assay: Antimicrobial activity against Cryptococcus neoformans IM 031631 isolate at 50 ug/ml after 48 hrs; method in brief: as §1
[35] = tested on: Cryptococcus neoformans; assay: Antimicrobial activity against Cryptococcus neoformans IM 961951 isolate at 6.25 ug/ml after 48 hrs; method in brief: as §2
[36] = tested on: Cryptococcus neoformans; assay: Antimicrobial activity against Cryptococcus neoformans IM 961951 isolate at 12.5 ug/ml after 48 hrs; method in brief: as §1
[37] = tested on: Aspergillus fumigatus; assay: Antifungal activity against Aspergillus fumigatus ATTC 26934 after 48 hrs by broth microdilution technique; method in brief: as §4
[38] = tested on: Cryptococcus neoformans; assay: Antimicrobial activity against Cryptococcus neoformans IM 972751 isolate at 12.5 ug/ml after 48 hrs; method in brief: as §2
[39] = tested on: Cryptococcus neoformans; assay: Antimicrobial activity against Cryptococcus neoformans IM 052470 isolate at 100 ug/ml after 48 hrs; method in brief: as §1
[40] = tested on: Trichophyton rubrum; assay: Antifungal activity against Trichophyton rubrum C110 after 48 hrs by broth microdilution technique; details: read-out: MIC; method in brief: as §4
[41] = tested on: Cryptococcus neoformans; assay: Antimicrobial activity against Cryptococcus neoformans IM 983040 isolate at 25 ug/ml after 48 hrs; method in brief: as §2
[42] = tested on: Cryptococcus neoformans; assay: Antimicrobial activity against Cryptococcus neoformans IM 031706 isolate at 6.25 ug/ml after 48 hrs; method in brief: as §1

## c1ccc2nc(-c3ccncc3)ccc2c1
[1]
  inhibition at 100 µg/mL: 100%
[2]
  inhibition at 6.25 µg/mL: 0%
[3]
  inhibition at 100 µg/mL: 98%
[4]
  inhibition at 100 µg/mL: 100%
[5]
  MIC: 50 µg/mL (≈ 242 µM)
[6]
  inhibition at 12.5 µg/mL: 41%
[7]
  inhibition at 100 µg/mL: 79%
[8]
  MIC: 100 µg/mL (≈ 485 µM)
[9]
  inhibition at 100 µg/mL: 92%
[10]
  inhibition at 12.5 µg/mL: 24%
[11]
  inhibition at 12.5 µg/mL: 90%
[12]
  inhibition at 50 µg/mL: 89%
[13]
  inhibition at 100 µg/mL: 45%
[14]
  inhibition at 6.25 µg/mL: 19%
[15]
  inhibition at 6.25 µg/mL: 12%
[16]
  inhibition at 12.5 µg/mL: 41%
[17]
  MIC: 50 µg/mL (≈ 242 µM)
[18]
  inhibition at 25 µg/mL: 57%
[19]
  MIC: 50 µg/mL (≈ 242 µM)
[20]
  inhibition at 25 µg/mL: 52%
[21]
  inhibition at 12.5 µg/mL: 32%
[22]
  inhibition at 12.5 µg/mL: 0%
[23]
  inhibition at 12.5 µg/mL: 20%
[24]
  inhibition at 6.25 µg/mL: 0%
[25]
  inhibition at 12.5 µg/mL: 0%
[26]
  inhibition at 50 µg/mL: 87%
[27]
  inhibition at 6.25 µg/mL: 68%
[28]
  inhibition at 50 µg/mL: 69%
[29]
  MIC: 50 µg/mL (≈ 242 µM)
[30]
  inhibition at 50 µg/mL: 80%
[31]
  inhibition at 25 µg/mL: 8%
[32]
  inhibition at 25 µg/mL: 9%
[33]
  inhibition at 12.5 µg/mL: 36%
[34]
  inhibition at 50 µg/mL: 75%
[35]
  inhibition at 6.25 µg/mL: 4%
[36]
  inhibition at 12.5 µg/mL: 34%
[37]
  MIC: 50 µg/mL (≈ 242 µM)
[38]
  inhibition at 12.5 µg/mL: 0%
[39]
  inhibition at 100 µg/mL: 99%
[40]
  MIC: 50 µg/mL (≈ 242 µM)
[41]
  inhibition at 25 µg/mL: 12%
[42]
  inhibition at 6.25 µg/mL: 21%
